# OX1R antag-1: human HCRTR1 antagonism; CHO/OX1R cells, Fluo-8 calcium fluorescence, orexin A; inhibition, % at 5 µM; actives 0.43% (n = 330,000);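 active = inhibition above its plate's threshold, mean inhibition of all tested compounds on the plate plus 3 SD, cut at about 37% in these data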;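 note: 0% = orexin A challenge wells and 100% = SB-334867-A antagonist wells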
# Target sequence (O43613 whole entry, looked up): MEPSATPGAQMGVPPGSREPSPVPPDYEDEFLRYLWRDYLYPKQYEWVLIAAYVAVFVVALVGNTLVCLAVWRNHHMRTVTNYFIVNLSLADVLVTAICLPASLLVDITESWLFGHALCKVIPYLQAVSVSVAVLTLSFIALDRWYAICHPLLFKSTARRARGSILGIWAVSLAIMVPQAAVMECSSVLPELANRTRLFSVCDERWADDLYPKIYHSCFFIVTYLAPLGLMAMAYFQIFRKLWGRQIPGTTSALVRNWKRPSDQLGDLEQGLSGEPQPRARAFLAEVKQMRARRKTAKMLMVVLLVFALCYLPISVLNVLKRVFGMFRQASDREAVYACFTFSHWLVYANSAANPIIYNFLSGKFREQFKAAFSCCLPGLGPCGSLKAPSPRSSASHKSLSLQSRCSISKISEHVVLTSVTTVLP
# M1 ag parental: M1 agonist counterscreen hit in parental CHO-K1 cells; activation, % at 3 µM; actives 0.48% (n = 360,000); Fluo-8 calcium fluorescence; scaled to maximal ATP response, vehicle zero; AID 602248; in the data active = activation above about 15%;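 note: untransfected CHO-K1 host cells lacking M1 receptor as counterscreen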
# CHO-K1 Ca antag: nonselective inhibitor or artifact in parental CHO-K1 cells | ATP-induced calcium, Fluo-8 fluorescence | inhibition, % at 3 µM | actives 0.6% (n = 360,000);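 active = inhibition above a per-plate cutoff, the plate's mean sample inhibition plus 3 SD, cut at about 24% in these data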;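 note: 0% = DMSO plus EC80 ATP and 100% = DMSO alone without ATP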
# CHO parental Ca: signal in parental CHO cells, OX1R antagonist counter-screen. parental CHO-K1, ATP-induced calcium, Fluo-8 fluorescence. inhibition, % at 5.6 µM. actives 0.63% (n = 330,000). AID 463079;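 active = inhibition above that plate's mean sample inhibition plus 3 SD, cut at about 26% in these data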;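 note: 0% = ATP-challenged DMSO wells and 100% = DMSO wells without ATP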
#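 test system = CHO parental line | reagent = ATP stimulus | measured by = intracellular calcium via Fluo-8 no-wash fluorescent dye | control set = ATP and no-ATP DMSO wells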
# M1 PAM parental: nonselective activator or artifact in parental CHO-K1 calcium assay | activation, % at 3 µM | actives 0.02% (n = 360,000) | ATP EC20, Fluo-8 calcium fluorescence; 0% at ATP EC20, 100% at ATP max | AID 602247;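 active = activation above the run cutoff, the mean activation of all test compounds plus 3 SD, cut at about 40% in these data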;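 note: peak over basal fluorescence ratio in a 140 s read after ATP addition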
# OX1R antag-2: OX1R (human) antagonism; actives 1.8% (n = 330,000); OX1R-expressing cells, FRET antagonist read-out; inhibition, % at 6.6 µM; O43613; in the data active = inhibition mostly above about 38%, no sharp cut-off; inactive = mostly below about 40%;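 note: 0% = agonist challenge alone and 100% = reference antagonist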
# An asterisk follows results filed as active; / = no result shown. Hits are enriched below; roughly 2.9% of the tested compounds scored in any of these assays.
SMILES,OX1R antag-1,M1 ag parental,CHO-K1 Ca antag,CHO parental Ca,M1 PAM parental,OX1R antag-2
CC1(C(=O)OCC(=O)NCc2ccc(Cl)cc2)CC1(Cl)Cl (stereo not drawn),-3.9,0.1,-9.7,1.0,16.4,7.9
Cc1ccc(NC(=O)CN(C)C(=O)CSc2nc3ccccc3c(=O)n2Cc2ccco2)cc1,-23.4,0.8,-12.6,-25.1,15.3,32.9
Cc1cc(-c2ccn[nH]2)c(C)s1,-0.4,0.3,3.4,-13.4,10.2,21.3
O=C(OCc1cccc([N+](=O)[O-])c1)c1cc(=O)[nH]c2ccccc12,-19.6,/,/,-12.0,/,2.0
O=C(COC(=O)c1ccccc1[N+](=O)[O-])c1ccc(C2CCCCC2)cc1,14.1,0.2,0.0,47.0*,7.4,39.1
O=C(NC1CCCCC1)C1CCCN1S(=O)(=O)c1cccc2nsnc12 (stereo not drawn),-2.7,0.4,-12.9,-0.5,-4.5,60.5*
Cc1cc(C)nc(NC(=O)c2ccc(C)c([N+](=O)[O-])c2)n1,-4.3,0.8,-11.6,-8.9,18.3,64.8
Nc1ccc2nc3c(=O)n(C4CCCCC4)c(=O)[nH]c3nc2c1,46.1*,95.3*,29.9*,39.0*,-12.0,52.5
C=CCNC(=O)NC(=O)c1csc([N+](=O)[O-])c1,-17.6,1.2,-2.7,4.1,7.0,46.3*
COc1ccc([C@@H]2C[C@H]3[C@@H](CN2S(=O)(=O)c2ccccc2)C(=O)C[C@@H](c2ccc(OC)cc2)N3S(=O)(=O)c2ccccc2)cc1,/,0.4,28.1*,/,-7.5,/
COCCn1c(SCC(=O)NNC(=O)Cc2ccccc2)nc2ccccc2c1=O,-10.3,-0.2,24.5*,-10.1,-6.5,9.2
Cn1cccc1CN1CCC[C@]2(N[C@H](c3ccccc3)[C@@H]3C(=O)N(Cc4ccccc4)C(=O)[C@@H]32)C1=O,/,-0.3,16.1,/,-5.4,/
OCC(CO)(CO)NCC(O)CN1c2ccccc2Sc2ccccc21 (stereo not drawn),-4.1,-0.1,-1.8,-7.0,13.5,-2.6
Cn1c(=O)c2c(n(C)c1=O)=NC1(CCCCC1)ON=2,-15.2,0.4,-15.1,2.0,9.2,71.4*
O=C(O)C(Cc1ccccc1)N1C(=O)C2C3CCC(C3)C2C1=O (stereo not drawn),/,0.7,2.4,/,10.8,/
COc1ccc(CC(=O)NC(c2ccccc2)c2ccc(C)cc2)c(OC)c1 (stereo not drawn),-31.7,-1.0,-12.0,-26.3,-5.7,5.4
Cc1nnc(N/N=C/c2cccc(OCc3ccc(Cl)c(Cl)c3)c2)n1N,-6.5,1.2,-2.4,-8.7,16.4,43.8*
CCN(CC)C(=O)c1cc2cc([N+](=O)[O-])ccc2s1,-15.6,1.0,-11.4,-3.1,13.1,50.2
CC1=C(C(=O)N(C)C)CC(CC(=O)NCc2cccc3ccccc23)C(=O)N1Cc1ccc(F)cc1 (stereo not drawn),/,1.0,4.3,/,15.4,/
CCc1ccccc1Nc1nc(N)nc(COC(=O)C2CCN(C(=O)c3ccc(F)cc3)CC2)n1,/,4.5,-6.6,/,-0.9,/
O=c1c(-c2nnc(SCc3ccc(Cl)cc3)o2)cccn1Cc1ccccc1,-7.0,2.7,8.2,2.0,8.9,39.8*
Cc1cccc(Nc2ncnc(N)c2[N+](=O)[O-])n1,-12.2,8.5,5.4,0.0,-6.2,56.0*
CSc1cccc(NC(=S)N(Cc2ccc(C)cc2)Cc2cccnc2)c1,14.4,0.8,-7.0,46.1*,4.7,31.4
O=C1COc2ccc(S(=O)(=O)CCC(=O)N3CCN(c4cccc(C(F)(F)F)c4)CC3)cc2N1,-1.6,17.0*,17.2,38.1*,7.1,17.1
CC(NCc1ccc(S(N)(=O)=O)cc1)C(=O)Nc1ccc([N+](=O)[O-])cc1Cl (stereo not drawn),-5.3,1.5,-2.7,-2.7,16.6,65.7*
SMILES,OX1R antag-1,M1 ag parental,CHO-K1 Ca antag,CHO parental Ca,M1 PAM parental,OX1R antag-2
COc1ccccc1C(=O)C1CCCN(C(=O)c2cnn(C(C)C)c2)C1 (stereo not drawn),-2.1,0.6,-2.7,-10.0,-15.2,4.8
Cc1noc(/C=C/Nc2ccc(F)cc2F)c1[N+](=O)[O-],-7.5,1.7,-3.1,-1.5,15.6,33.6
NC(=O)COc1c(-c2ccc(Br)o2)oc2ccccc2c1=O,7.2,1.1,-3.7,-12.7,-5.2,71.7*
Cc1ccc([C@@H]2CC=C(C(=O)O)[C@H](c3ccc(F)cc3)N2S(=O)(=O)c2ccccc2C)cc1,-0.2,0.1,-11.9,-8.3,10.3,57.5*
CCN1C(=O)[C@H]2[C@H]3CN=C(SCc4ccc(C(=O)OC)cc4)N3[C@@](C)(C(=O)OC)[C@H]2C1=O,-17.5,0.7,-2.7,-8.1,-0.5,6.2
CN(CCCN1CCOCC1)Cc1cn(C)nc1-c1ccccc1F,7.5,-0.2,-4.6,-4.6,14.8,21.0
Cc1ccccc1S(=O)(=O)N1[C@@H](c2ccc(Br)cc2)C(C(=O)O)=CC[C@H]1c1ccc(Cl)cc1,7.2,-0.4,-9.9,-11.8,12.3,33.6
c1cc(-c2cc3nc(NC4CCCCC4)ccn3n2)ccc1OCCN1CCOCC1,/,7.4,2.5,/,5.8,/
Cc1ccc(C(C)NC(=O)/C(C#N)=C\c2c(C)[nH]c3ccccc23)cc1 (stereo not drawn),-5.1,7.3,-10.5,33.0*,12.2,17.8
CC(=O)N(C)c1ccc(N=NC2C(=O)N(C(N)=S)N=C2C)cc1 (stereo not drawn),-3.1,-0.3,-2.1,-5.2,17.0,62.3*
CCCOc1ccc(C(=O)NNC(=S)NC(=O)c2ccccc2[N+](=O)[O-])cc1,-8.4,15.4*,3.4,-1.6,7.2,7.5
O=C(CSc1nnc(-c2cccnc2)n1-c1ccccc1)NCc1ccc2c(c1)OCO2,-26.1,-0.1,24.0*,-15.2,-9.5,2.3
Cc1noc(C)c1S(=O)(=O)Nc1ccc(C(=O)N2CCN(c3ccc(Cl)cc3)CC2)cc1,48.5*,10.1,21.8,36.2*,7.5,45.4
CCCOc1ccc(C(=O)NNC(=S)NC(C)=O)cc1,-10.1,-0.9,-4.8,-1.7,16.4,14.9
Cc1ccc(S(=O)(=O)Nc2c(C)n(C)n(-c3ccccc3)c2=O)cc1C(=O)NCc1ccco1,/,-0.5,6.7,/,3.0,/
CC1(C)OC(=O)N(CCc2ccccc2)C1(C)O (stereo not drawn),-5.8,0.3,3.5,10.2,21.2,6.8
CCC(C)(C)c1ccc(OCCCC[n+]2cccc(C)c2C)c(C(C)(C)CC)c1,52.3*,25.5*,13.2,40.4*,11.4,9.4
CCOC(=O)c1nn(-c2cccc(OC)c2)c2nc(Nc3ccccc3)cc(=O)n12,-5.2,2.2,4.9,93.5*,12.3,14.0

# Bioassay records (PubChem)
